Tests used:
[1] = system: healthy purpose-bred cats; conditions: in vivo
[2] = system: canine, human, and murine glioma cell lines; test: In vitro sensitivity of glioma cell lines; type: cell-based; conditions: monotherapy, biologically relevant exposures
Summary of the method: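 Murine, canine and human glioma cell lines were tested for in vitro sensitivity to the test compound and to radiation, each given as monotherapy. PC-3 expression in the same lines was also evaluated.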

[3] = system: dogs with spontaneously-arising glioma and meningioma; type: in vivo, dog; conditions: six dogs
Summary of the method: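 Dogs with spontaneously arising glioma or meningioma received the oral test compound together with conventional therapies. Tolerability was assessed, with serial clinical and MRI outcome assessments.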

[4] = system: dogs with EPI; test: Oral cobalamin supplementation in dogs with EPI, serum cobalamin; type: in vivo, dog; conditions: daily cyanocobalamin tablets, 28–199 days; 10 dogs; at inclusion 204
Summary of the method: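 Dogs entered with EPI diagnosed by subnormal serum cTLI (reference 5–35 μg/L) and an initial serum cobalamin of 350 ng/L or less (reference 234–811 ng/L). All received daily oral cyanocobalamin tablets at 1 mg/tablet.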

[5] = system: thyroid TT4 response; test: TSH stimulation test, serum TT4; type: in vivo, dog; conditions: 6 dogs, oral hydrocortisone for 90 days
[6] = system: diabetic cats; test: One-year randomized trial of insulin types in diabetic cats; type: in vivo, cat; conditions: BID insulin, glargine=24, PZIR=22
[7] = system: dogs with MUE; test: Retrospective survival of dogs with MUE given cytarabine CRI; type: in vivo, dog; conditions: 22 dogs, at least 1 CRI treatment; range 61 – 1312

Cc1cccc([C@H](C)c2cnc[nH]2)c1C [dexmedetomidine]
cats with successful emesis [1]: 58%

C=CCc1cccc(/C=N/NC(=O)CN2CCN(Cc3ccccc3)CC2)c1O [PAC‐1]
in vitro sensitivity of glioma cell lines [2]: show in vitro sensitivity
partial responses [3]: 3 dogs

cyanocobalamin [CBL]
median serum CBL concentration after supplementation [4]: 1,113 ng/L

C[C@]12CCC(=O)C=C1CC[C@@H]1[C@@H]2[C@@H](O)C[C@@]2(C)[C@H]1CC[C@]2(O)C(=O)CO [hydrocortisone]
mean basal serum TT4 concentration [5]: 0.32 µg/dL

PZIR: human-recombinant protamine zinc insulin
cats achieving remission [6]: 23%

Nc1ccn([C@@H]2O[C@H](CO)[C@@H](O)[C@@H]2O)c(=O)n1 [cytarabine]
Survival, median [7]: 258.5 days

— PMC5508335 (Journal of Veterinary Internal Medicine, 2017)
